# Data taken from publication PMC9851031 (ACS Omega, 2023).
# Key:
# Assay type in all cases: in vivo
# Swiss albino mice = test: Acute toxicity; details: for number of animals dead/tot number of animals tested: i.p., observed 24 h
# Procedure, shortened: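 Albino mice, five per cage, on a 12 h light/dark cycle, fasted overnight. Acute toxic-class testing followed OECD 423. Deaths and signs of toxicity were recorded after dosing to estimate the median lethal dose.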
# [1] = system: scPTZ-induced seizure in albino mice; test: Subcutaneous pentylenetetrazole; details: Mus musculus, ip, 4 h, read-out: scPTZ minimum dose for antiepileptic potential
# Procedure, shortened: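 Overnight-fasted albino mice were dosed i.p. with test compound in PEG-200 at 30, 100 and 300 mg/kg and observed at 0.5 and 4 h. Pentylenetetrazole was injected subcutaneously in the posterior midline. Protection meant no clonic spasm episode lasting 5 s, n = 5 per group. The minimum protective dose was reported.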
# albino mice = test: Rotarod neurotoxicity test; details: doses 30, 100, 300 mg/kg; for neurotoxicity minimum dose: i.p. in mice
# Procedure, shortened: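 Albino mice of either sex, housed five per cage on a 12 h light/dark cycle and fasted overnight, were first trained to balance on a 3.2 cm diameter rod turning at 6 rpm. Trained mice then received test compound i.p. in PEG-200 at 30, 100 or 300 mg/kg. Neurotoxicity was scored as failure to stay on the rod for at least 1 min in each of three successive trials.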
# mice = test: Antidepressant activity: locomotor activity by actophotometer; details: for depressant effect (in words): actophotometer, 100 mg/kg; for % reduction in locomotor activity / locomotor activity score, after treatment means ± SEM: n = 5, 5 min
# Procedure, shortened: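 Actophotometer test in mice. Test compound at 100 mg/kg or diazepam standard was given intraperitoneally. Locomotor activity scores were taken at baseline and after treatment over a 5 min span, n = 5. Percent reduction in locomotor activity was calculated against control. Data are mean ± SEM, analysed by one-way ANOVA with Dunnett's test.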
# [2] = system: MES-induced seizure in albino mice; test: Maximum electroshock; details: i.p. in mice, 4.0 h; doses 30, 100, 300 mg/kg
# Procedure, shortened: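 Albino mice, fasted overnight, received test compound i.p. in PEG-200 at 30, 100 and 300 mg/kg. Electroshock was 60-cycle alternating current, 50 mA for 0.25 s, delivered via ear-clip electrodes, with testing at 0.5 and 4 h after dosing. Protection meant abolition of hind limb tonic extension. The minimum dose protecting more than half of animals (n = 5) was recorded.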
# [3] = 100 mg/kg, after a few minutes of administration
smiles,measurement,setting,value
"CCC1(c2ccccc2)C(=O)NC(=O)NC1=O [phenobarbital, reference compound]",number of animals dead/tot number of animals tested,Swiss albino mice; dosage 5 mg/kg,0/3
same,number of animals dead/tot number of animals tested,Swiss albino mice; dosage 30 mg/kg,0/3
same,number of animals dead/tot number of animals tested,Swiss albino mice; dosage 100 mg/kg,0/3
same,number of animals dead/tot number of animals tested,Swiss albino mice; dosage 300 mg/kg,0/3
same,minimal effective dose,[1],100 mg/kg
same,neurotoxicity minimum dose,albino mice; 0.5 h,100 mg/kg
same,neurotoxicity minimum dose,albino mice; 4.0 h,300 mg/kg
"COc1ccc(-c2nc3ccccc3s2)cc1OCc1nnc(-c2ccc([N+](=O)[O-])cc2)o1 [6h, 2-{4-Methoxy-3-[5-(4-nitro-phenyl)-[1,3,4]oxadiazol-2-ylmethoxy]-phenyl}-benzothiazole]",number of animals dead/tot number of animals tested,Swiss albino mice; dosage 5 mg/kg,0/3
same,number of animals dead/tot number of animals tested,Swiss albino mice; dosage 30 mg/kg,0/3
same,number of animals dead/tot number of animals tested,Swiss albino mice; dosage 100 mg/kg,0/3
same,number of animals dead/tot number of animals tested,Swiss albino mice; dosage 300 mg/kg,0/3
same,neurotoxicity (in words),albino mice,no neurotoxicity
same,depressant effect (in words),mice,not depressants
same,% reduction in locomotor activity,mice; dose 100 mg/kg,0.37%
same,"locomotor activity score, after treatment means ± SEM",mice; dose 100 mg/kg,373.4 ± 3.85^ns
"COc1ccc(-c2nnc(COc3cc(-c4nc5ccccc5s4)ccc3OC)o2)cc1 [6b, 2-{4-Methoxy-3-[5-(4-methoxy-phenyl)-[1,3,4]oxadiazol-2-ylmethoxy]-phenyl}-benzothiazole]",number of animals dead/tot number of animals tested,Swiss albino mice; dosage 5 mg/kg,0/3
same,number of animals dead/tot number of animals tested,Swiss albino mice; dosage 30 mg/kg,0/3
same,number of animals dead/tot number of animals tested,Swiss albino mice; dosage 100 mg/kg,0/3
same,number of animals dead/tot number of animals tested,Swiss albino mice; dosage 300 mg/kg,0/3
same,HLTE (MES) minimum dose for antiepileptic potential,[2],failed to exhibit activity
"COc1ccc(-c2nc3ccccc3s2)cc1OCc1nnc(Cc2ccccc2)o1 [6e, 2-[3-(5-Benzyl-[1,3,4]oxadiazol-2-ylmethoxy)-4-methoxy-phenyl]-benzothiazole]",acute toxicity observation,Swiss albino mice; [3],slight spasmodic behavior
same,acute toxicity observation,"Swiss albino mice; 300 mg/kg body weight, 24 h",mortality with involuntary movements
same,number of animals dead/tot number of animals tested,Swiss albino mice; dosage 5 mg/kg,0/3
same,number of animals dead/tot number of animals tested,Swiss albino mice; dosage 30 mg/kg,0/3
same,number of animals dead/tot number of animals tested,Swiss albino mice; dosage 100 mg/kg,1/3
same,number of animals dead/tot number of animals tested,Swiss albino mice; dosage 300 mg/kg,1/3
"COc1ccc(-c2nc3ccccc3s2)cc1OCc1nnc(-c2cc([N+](=O)[O-])cc([N+](=O)[O-])c2O)o1 [6j, 2-[5-(5-Benzothiazol-2-yl-2-methoxy-phenoxymethyl)-[1,3,4]oxadiazol-2-yl]-4,6-dinitro-phenol]",number of animals dead/tot number of animals tested,Swiss albino mice; dosage 5 mg/kg,0/3
same,number of animals dead/tot number of animals tested,Swiss albino mice; dosage 30 mg/kg,0/3
same,number of animals dead/tot number of animals tested,Swiss albino mice; dosage 100 mg/kg,0/3
same,number of animals dead/tot number of animals tested,Swiss albino mice; dosage 300 mg/kg,0/3
same,neurotoxicity (in words),albino mice,no neurotoxicity
same,depressant effect (in words),mice,not depressants
same,% reduction in locomotor activity,mice; dose 100 mg/kg,0.48%
same,"locomotor activity score, after treatment means ± SEM",mice; dose 100 mg/kg,368.8 ± 2.63^ns
"COc1ccc(-c2nc3ccccc3s2)cc1OCc1nnc(-c2c(OC)cccc2OC)o1 [6n, 2-{3-[5-(2,6-Dimethoxyphenyl)-[1,3,4]oxadiazol-2-ylmethoxy]-4-methoxy-phenyl}benzothiazole]",number of animals dead/tot number of animals tested,Swiss albino mice; dosage 5 mg/kg,0/3
same,number of animals dead/tot number of animals tested,Swiss albino mice; dosage 30 mg/kg,0/3
same,number of animals dead/tot number of animals tested,Swiss albino mice; dosage 100 mg/kg,0/3
same,number of animals dead/tot number of animals tested,Swiss albino mice; dosage 300 mg/kg,0/3
"COc1ccc(-c2nc3ccccc3s2)cc1OCc1nnc(-c2ccc(N)cc2)o1 [6a, 4-[5-(5-Benzothiazol-2-yl-2-methoxy-phenoxymethyl)-[1,3,4]oxadiazol-2-yl]-phenylamine]",number of animals dead/tot number of animals tested,Swiss albino mice; dosage 5 mg/kg,0/3
same,number of animals dead/tot number of animals tested,Swiss albino mice; dosage 30 mg/kg,0/3
same,number of animals dead/tot number of animals tested,Swiss albino mice; dosage 100 mg/kg,0/3
same,number of animals dead/tot number of animals tested,Swiss albino mice; dosage 300 mg/kg,0/3
"COc1ccc(-c2nc3ccccc3s2)cc1OCc1nnc(C(c2ccccc2)c2ccccc2)o1 [6i, 2-[3-(5-Benzhydryl-[1,3,4]oxadiazol-2-ylmethoxy)-4-methoxy-phenyl]-benzothiazole]",acute toxicity observation,"Swiss albino mice; 300 mg/kg body weight, 24 h",mortality with involuntary movements
same,number of animals dead/tot number of animals tested,Swiss albino mice; dosage 5 mg/kg,0/3
same,number of animals dead/tot number of animals tested,Swiss albino mice; dosage 30 mg/kg,0/3
same,number of animals dead/tot number of animals tested,Swiss albino mice; dosage 100 mg/kg,0/3
same,number of animals dead/tot number of animals tested,Swiss albino mice; dosage 300 mg/kg,1/3
"O=C1NC(=O)C(c2ccccc2)(c2ccccc2)N1 [phenytoin, reference compound]",number of animals dead/tot number of animals tested,Swiss albino mice; dosage 5 mg/kg,0/3
same,number of animals dead/tot number of animals tested,Swiss albino mice; dosage 30 mg/kg,0/3
same,number of animals dead/tot number of animals tested,Swiss albino mice; dosage 100 mg/kg,0/3
same,number of animals dead/tot number of animals tested,Swiss albino mice; dosage 300 mg/kg,0/3
same,neurotoxicity minimum dose,albino mice; 0.5 h,100 mg/kg
same,neurotoxicity minimum dose,albino mice; 4.0 h,100 mg/kg
"COc1ccc(-c2nc3ccccc3s2)cc1OCc1nnc(-c2c(C)cccc2C)o1 [6k, 2-{3-[5-(2,6-Dimethylphenyl)-[1,3,4]oxadiazol-2-ylmethoxy]-4-methoxy-phenyl}-benzothiazole]",acute toxicity observation,"Swiss albino mice; 300 mg/kg body weight, 24 h",mortality with involuntary movements
same,number of animals dead/tot number of animals tested,Swiss albino mice; dosage 5 mg/kg,0/3
same,number of animals dead/tot number of animals tested,Swiss albino mice; dosage 30 mg/kg,0/3
same,number of animals dead/tot number of animals tested,Swiss albino mice; dosage 100 mg/kg,0/3
same,number of animals dead/tot number of animals tested,Swiss albino mice; dosage 300 mg/kg,1/3
"COc1ccc(-c2nc3ccccc3s2)cc1OCc1nnc(-c2ccccc2)o1 [6d, 2-[4-Methoxy-3-(5-phenyl-[1,3,4]oxadiazol-2-ylmethoxy)-phenyl]-benzothiazole]",acute toxicity observation,"Swiss albino mice; 300 mg/kg body weight, 24 h",mortality with involuntary movements
same,number of animals dead/tot number of animals tested,Swiss albino mice; dosage 5 mg/kg,0/3
same,number of animals dead/tot number of animals tested,Swiss albino mice; dosage 30 mg/kg,0/3
same,number of animals dead/tot number of animals tested,Swiss albino mice; dosage 100 mg/kg,0/3
same,number of animals dead/tot number of animals tested,Swiss albino mice; dosage 300 mg/kg,2/3
"COc1ccc(-c2nc3ccccc3s2)cc1OCc1nnc(-c2ccc(Cl)cc2)o1 [6g, 2-{3-[5-(4-Chloro-phenyl)-[1,3,4]oxadiazol-2-ylmethoxy]-4-methoxy-phenyl}-benzothiazole]",acute toxicity observation,"Swiss albino mice; 300 mg/kg body weight, 24 h",mortality with involuntary movements
same,number of animals dead/tot number of animals tested,Swiss albino mice; dosage 5 mg/kg,0/3
same,number of animals dead/tot number of animals tested,Swiss albino mice; dosage 30 mg/kg,0/3
same,number of animals dead/tot number of animals tested,Swiss albino mice; dosage 100 mg/kg,0/3
same,number of animals dead/tot number of animals tested,Swiss albino mice; dosage 300 mg/kg,1/3
"COc1ccc(-c2nc3ccccc3s2)cc1OCc1nnc(-c2ccc(O)cc2)o1 [6l, 4-[5-(5-Benzothiazol-2-yl-2-methoxy-phenoxymethyl)-[1,3,4]oxadiazol-2-yl]-phenol]",number of animals dead/tot number of animals tested,Swiss albino mice; dosage 5 mg/kg,0/3
same,number of animals dead/tot number of animals tested,Swiss albino mice; dosage 30 mg/kg,0/3
same,number of animals dead/tot number of animals tested,Swiss albino mice; dosage 100 mg/kg,0/3
same,number of animals dead/tot number of animals tested,Swiss albino mice; dosage 300 mg/kg,0/3
same,neurotoxicity (in words),albino mice,no neurotoxicity
same,depressant effect (in words),mice,not depressants
same,% reduction in locomotor activity,mice; dose 100 mg/kg,0.73%
same,"locomotor activity score, after treatment means ± SEM",mice; dose 100 mg/kg,375.8 ± 3.65^ns
"COc1ccc(-c2nc3ccccc3s2)cc1OCc1nnc(-c2ccc(Br)cc2)o1 [6c, 2-{3-[5-(4-Bromo-phenyl)-[1,3,4]oxadiazol-2-ylmethoxy]-4-methoxy-phenyl}-benzothiazole]",acute toxicity observation,Swiss albino mice; [3],slight spasmodic behavior
same,acute toxicity observation,"Swiss albino mice; 300 mg/kg body weight, 24 h",mortality with involuntary movements
same,number of animals dead/tot number of animals tested,Swiss albino mice; dosage 5 mg/kg,0/3
same,number of animals dead/tot number of animals tested,Swiss albino mice; dosage 30 mg/kg,0/3
same,number of animals dead/tot number of animals tested,Swiss albino mice; dosage 100 mg/kg,1/3
same,number of animals dead/tot number of animals tested,Swiss albino mice; dosage 300 mg/kg,2/3
same,HLTE (MES) minimum dose for antiepileptic potential,[2],failed to exhibit activity
same,neurotoxicity minimum dose,albino mice; 0.5 h,300 mg/kg
same,neurotoxicity minimum dose,albino mice; 4.0 h,300 mg/kg
"COc1ccc(-c2nc3ccccc3s2)cc1OCc1nnc(-c2ccc(N(C)C)cc2)o1 [6m, {4-[5-(5-Benzothiazol-2-yl-2-methoxy-phenoxymethyl)-[1,3,4]oxadiazol-2-yl]-phenyl}-dimethylamine]",number of animals dead/tot number of animals tested,Swiss albino mice; dosage 5 mg/kg,0/3
same,number of animals dead/tot number of animals tested,Swiss albino mice; dosage 30 mg/kg,0/3
same,number of animals dead/tot number of animals tested,Swiss albino mice; dosage 100 mg/kg,0/3
same,number of animals dead/tot number of animals tested,Swiss albino mice; dosage 300 mg/kg,0/3
same,HLTE (MES) minimum dose for antiepileptic potential,[2],failed to exhibit activity
"CN1C(=O)CN=C(c2ccccc2)c2cc(Cl)ccc21 [diazepam, reference compound]",% reduction in locomotor activity,mice; 4 mg/kg (intraperitoneally),80.4%
same,"locomotor activity score, after treatment means ± SEM",mice; 4 mg/kg (intraperitoneally),74.6 ± 2.65
